Reference: ChEMBL document CHEMBL3272038, “Synthesis and central nervous system depressant activity of some bicyclic amides” (J Med Chem, 1976)
Calls of active or inactive are those of the source. The calls are words filed in the database; no cut-off is given here.

What was measured:
[1] = Acute toxicity in ip dosed Royal Hart Wistar rat; format: organism-based; conditions: in vivo
Procedure, shortened: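 Paired male Royal Hart Wistar rats (136–160 g) were housed in wire cages and dosed ip. LD50 was read 2 hr after administration, using four rats per substance, and estimated by probit analysis.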

Mus musculus [2] = organism: Mus musculus; assay: Anticonvulsant activity in mouse assessed as protection against maximal electroshock-induced seizures; format: functional
Procedure, shortened: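 Maximal electroshock seizure test in mice, run by an earlier published method. Compounds were given ip at ten animals per dose, and ED50 is expressed in mg/kg ip.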

Mus musculus [3] = organism: Mus musculus; assay: Anticonvulsant activity in mouse assessed as protection against N-sulfamoylhexahydroazepine-induced convulsions; format: functional
Procedure, shortened: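 N-sulfamoylhexahydroazepine convulsion test in mice, run by an earlier published method. Compounds were given ip at ten animals per dose, and ED50 is expressed in mg/kg ip.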

Mus musculus [4] = assay: Central nervous depressant activity in ip dosed mouse assessed as induction of ataxia; format: functional; conditions: Central nervous system
Procedure, shortened: (§1)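 Behavioral scoring in mice used a modified Irwin observational method. Compounds were given ip at ten animals per dose. Ataxia and loss of righting reflex were recorded, and ED50 values are in mg/kg ip.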

Mus musculus [5] = assay: Central nervous depressant activity in ip dosed mouse assessed as loss of righting reflex; format: functional; conditions: Central nervous system; procedure, shortened: as §1
Mus musculus [6] = assay: Reinduction of anesthesia-induced loss of righting in dosed mouse administered compound following recovery from hexobarbital anesthesia; format: functional
Procedure, shortened: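 Mice were anesthetized with hexobarbital (70 mg/kg iv). Compound was given ip immediately on recovery, and reinduction of loss of righting was timed from that point. The method was modified from earlier work, and RD50 is expressed in mg/kg ip.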

Mus musculus [7] = assay: Anticonvulsant activity in mouse assessed as protection against N-sulfamoylhexahydroazepine-induced convulsions at 400 mg/kg, ip; format: functional, organism-based; design: dose 400 mg/kg
Mus musculus [8] = assay: Anticonvulsant activity in mouse assessed as protection against maximal electroshock-induced seizures at 200 mg/kg, ip; format: functional, organism-based; design: dose 200 mg/kg
Mus musculus [9] = assay: Anticonvulsant activity in mouse assessed as protection against N-sulfamoylhexahydroazepine-induced convulsions at 200 mg/kg, ip; format: functional, organism-based; design: dose 200 mg/kg
Mus musculus [10] = assay: Anticonvulsant activity in mouse assessed as protection against maximal electroshock-induced seizures at 100 mg/kg, ip; format: functional, organism-based; design: dose 100 mg/kg

Row | Structure (SMILES) | LD50 [1] [mg/kg] | ED50 (Mus musculus [2]) [mg/kg] | ED50 (Mus musculus [3]) [mg/kg] | ED50 (Mus musculus [4]) [mg/kg] | ED50 (Mus musculus [5]) [mg/kg] | RD50 (Mus musculus [6]) [mg/kg] | Activity (Mus musculus [7]) | Activity (Mus musculus [8]) | Activity (Mus musculus [9]) | Activity (Mus musculus [10])
1 | O=C1CCC2(c3ccc(Cl)c(Cl)c3)OCCCN12 (stereo not drawn) | 550 | 112 | < 75 | < 150 | < 150 | >150 | – | – | – | –
2 | O=C1CCC2(c3ccc(F)cc3)OCCCN12 (stereo not drawn) | 600 | 68.7 | 50 | 75 | 100 | 66 | – | – | – | –
3 | O=C(CCC(=O)c1cccs1)NCCCO | 475 | > 300 | > 300 | 300 | 300 | >300 | – | – | – | –
4 | O=C1CCC2(c3ccccc3)OCCCN12 (stereo not drawn) | 500 | 92 | 169 | 37.5 | 150 | 34 | – | – | – | –
5 | Cc1ccc(C23CCC(=O)N2CCCO3)c(C)c1 (stereo not drawn) | 600 | > 150 | < 150 | < 50 | 150 | <150 | – | – | – | –
6 | CCC1(c2ccccc2)C(=O)N=C([O-])NC1=O.[Na+] (stereo not drawn) [PHENOBARBITAL SODIUM] | 225 | 15.4 | 8 | 62.5 | 83 | 65.6 | – | – | – | –
7 | O=C(CCC(=O)c1ccc(F)cc1)NCCCO | > 800 | > 400 | > 400 | 300 | 500 | >400 | – | – | – | –
8 | O=C1CCC2(c3cccs3)OCCCN12 (stereo not drawn) | 467 | 112 | > 75 | > 75 | > 75 | 46.5 | – | – | – | –
9 | Cc1ccc(C(=O)CCC(=O)NCCCO)cc1 | 750 | > 300 | > 300 | 300 | 700 | <300 | – | – | – | –
10 | O=C1CCCC2(c3ccccc3)OCCCN12 (stereo not drawn) | 500 | < 150 | 122 | < 50 | 150 | 75 | – | – | – | –
11 | CCC1(c2ccccc2)CCC(=O)NC1=O (stereo not drawn) [GLUTETHIMIDE] | 350 | 24.7 | – | 100 | 229 | 112.5 | inactive | – | – | –
12 | O=C(CCC(=O)c1ccc(Cl)c(Cl)c1)NCCCO | 500 | 450 | > 600 | 300 | 500 | >300 | – | – | – | –
13 | O=C1CCC2(c3ccccc3)OCCN12 (stereo not drawn) | 300 | – | – | < 50 | 150 | 37.5 | – | inactive | inactive | –
14 | O=C1CCC2(c3ccc(Cl)cc3)OCCCN12 (stereo not drawn) | 675 | 58 | 91.7 | 75 | 81.2 | >100 | – | – | – | –
15 | COc1ccc(C(=O)CCC(=O)NCCCO)cc1 | 800 | > 600 | > 600 | 150 | 800 | <600 | – | – | – | –
16 | O=C(CCC(=O)c1ccc(Cl)cc1)NCCCO | 633 | > 300 | > 300 | 300 | 325 | <300 | – | – | – | –
17 | O=C1CCCC2(c3ccccc3)OCCN12 (stereo not drawn) | – | 158 | 150 | < 150 | > 150 | 69 | – | – | – | –
18 | Cc1ccc(C23CCC(=O)N2CCCO3)cc1 (stereo not drawn) | 675 | – | – | < 50 | 160 | >100 | – | – | inactive | inactive
19 | COc1ccc(C23CCC(=O)N2CCCO3)cc1 (stereo not drawn) | – | 93.8 | 138 | < 150 | < 150 | <150 | – | – | – | –
20 | Cc1ccc(C(=O)CCC(=O)NCCCO)c(C)c1 | 633 | > 150 | > 150 | 150 | 150 | <150 | – | – | – | –
